# HCV NS3 hel inh: inhibitors of HCV NS3 helicase, primary screen, biochemical, Cy5 molecular beacon fluorescence; NS3 helicase DNA unwinding; inhibition, % at 10.9 µM; Hepatitis C virus NS3 helicase; actives 0.56% (n = 290,000);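 active = inhibition above the mean of all tested compounds plus 3 SD, set per campaign, cut at about 35% in these data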;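 note: 0% = DMSO wells and 100% = thioflavine S control wells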
#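 Assay system – hepatitis C virus NS3 helicase domain fragment enzyme · Buffer or medium – MOPS pH 6.5, MgCl2, DTT, Tween20, BSA · Reagent – Cy5/quencher beacon DNA duplex and ATP to start · Compound – single 10.9 µM dose · Timing – 1 h at 25 °C · Technique – Cy5 beacon fluorescence read at start and 1 h · Measure – % inhibition of unwinding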
# PABP1 MLLE inh: inhibitors of PABP1 MLLE–PAM2 peptide binding, primary screen, biochemical, fluorescence polarization, FITC-PAM2, GST-MLLE. inhibition, % at 20 µM. actives 0.36% (n = 360,000); in the data active = inhibition above about 35%, passing the limit was not always enough;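 note: plate controls were DMSO wells with GST-MLLE for no effect and wells lacking GST-MLLE protein for full effect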
# EBNA-1 inhibitor: EBNA-1 DNA-binding inhibitors, primary screen, biochemical, fluorescence polarization. inhibition, % at 14.8 µM. actives 0.34% (n = 300,000); in the data active = inhibition above about 28%
# eIF4H inh: human eIF4H binding inhibitors, primary screen, translation initiation inhibitor project, biochemical, uHTS, fluorescence polarization. Eukaryotic translation initiation factor 4H (Homo sapiens), Q15056. eIF4H fluorescence polarization binding assay. inhibition, % at 35 µM. actives 0.94% (n = 290,000). AID 2012, 2009;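 note: calls also rest on retests at 20 µM and on dose response follow-up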
# ZTA counter: ZTA (EBV) inhibition in EBNA-1 counter-screen; P03206; ZTA-DNA binding, fluorescence polarization; inhibition, % at 11 µM; actives 0.15% (n = 320,000); AID 2234; in the data active = inhibition above about 33%
# Target sequence (P03206 whole entry, looked up): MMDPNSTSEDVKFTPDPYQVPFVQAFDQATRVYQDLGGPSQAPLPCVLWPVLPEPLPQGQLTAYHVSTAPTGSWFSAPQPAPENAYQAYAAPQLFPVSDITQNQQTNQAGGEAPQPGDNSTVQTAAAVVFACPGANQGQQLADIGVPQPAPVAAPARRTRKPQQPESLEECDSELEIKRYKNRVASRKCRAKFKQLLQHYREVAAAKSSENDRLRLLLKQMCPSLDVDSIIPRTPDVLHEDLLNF
# PABP FP inh: PABP poly(A) RNA binding inhibitors, primary screen, biochemical, fluorescence polarization, uHTS; actives 1% (n = 290,000); Polyadenylate-binding protein 1 (Homo sapiens), P11940; AID 2014, 2009; inhibition, % at 35 µM;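 note: calls also rest on retests at 20 µM and on dose response follow-up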
# An asterisk follows results filed as active; i = inactive; ? = inconclusive; · = not tested or not shown; + = active, no number; ! = not active in a repeat. Most compounds without a hit are left out; they make up all but 2.1% or so of the library. Unless noted, the rule behind the calls is not given here.
SMILES,HCV NS3 hel inh,PABP1 MLLE inh,EBNA-1 inhibitor,eIF4H inh,ZTA counter,PABP FP inh
COc1ccc(Nc2ncccc2C(=O)NCc2ccccc2)cc1,-12,8,1,5,1,-1
CN1Cc2c(N)cccc2C(c2ccccc2)C1 (stereo not given),0,80*!,1,?,9,1
O=C(CSc1n[nH]c(-c2ccccc2Br)n1)NCCN1C(=O)CSC1=O,-5,-2,-8,+,-6,120
O=C(Nc1cccs1)Nc1c(F)c(F)c(F)c(F)c1F,8,43*,-12,53,-7,15
CCc1cccc(NC(=O)CCS(=O)(=O)c2ccc(Br)cc2)c1,-10,-8,-5,81*,-3,24
NC(=O)c1ccccc1NC(=O)Cc1cccs1,9,4,2,-7,-4,3
CC1CN(C(=O)N2CCOCC2)CCN1C(=O)N1CCOCC1 (stereo not given),6,-2,-3,-6,-19,0
CC[N+](C)(CC)CCOC(=O)C(O)(c1ccccc1)C1CCCCC1 (stereo not given),-7,3,9,-9,12,-5
O=C1CC(c2ccco2)CC(O)=C1C=NCCN1CCNCC1 (stereo not given),3,-2,-6,95*,19,62*
C[n+]1ccccc1/C=C/c1ccc(C#N)cc1,0,-93,9,41,-3,93*
CC(C)(CCC(=S)N1CCOCC1)C1CCCCC1,-4,42*,-5,-2,-2,19
COc1cccc(Nc2ncccc2C(=O)NCc2ccccc2)c1,-16,-3,·,85*,·,102*
N#Cc1ccccc1NC(=O)COc1ccc2c(c1)OCO2,-21,-6,-10,-5,8,-3
Cc1ccc(C(=O)N/C(=C\c2cn(C)c3ccccc23)C(=O)NCCCN2CCOCC2)cc1,-19,-12,-6,-5,1,-7
CCCCC1=CC2=CC(=O)C(C)(OC(=O)CC)C(=O)C2=CN1Cc1ccco1 (stereo not given),·,6,9,70*,-2,64*
Cc1cc(C(=O)CSc2nc3ccccc3n2CCC#N)c(C)n1Cc1cccs1,22,-16,34*,64,17,44
Cn1c(=O)oc2cc(S(=O)(=O)Nc3cccc4c3CCCC4)ccc21,-1,-7,0,62*,-16,56*
c1ccc(-c2nc[nH]c2-c2ccccc2)cc1,-6,-4,-11,-7,-12,-6
CC1(C(=O)NNC(=O)c2ccc(=O)oc2)CC1Br (stereo not given),18,-7,6,82,4,83*
Cc1ccc2[nH]c(=O)c(C(c3nnnn3CC3CCCO3)N3CCc4ccccc4C3)cc2c1 (stereo not given),-2,78*,18,-3,-8,24
COc1ccc(OC)c(C2Nc3c(Cl)ccc(C(=O)O)c3C3C=CCC32)c1 (stereo not given),31,19,7,71*,10,73
COc1ccc(C2=CC(c3ccc(F)cc3)n3nnnc3N2)cc1 (stereo not given),-4,46*,-6,0,-17,-9
COc1cccc(O)c1CN1CCC(n2nccc2NC(=O)c2ccc3c(c2)OCO3)CC1,-28,5,0,-12,-4,-2
CCOC(=O)CCCNC(=O)CCNC(=O)c1ccc(OCC)cc1,-6,-2,7,+,13,116*
O=C(/C=C/c1ccco1)N1CCN(c2ncccn2)CC1,-5,68*,-9,44,-10,-4
SMILES,HCV NS3 hel inh,PABP1 MLLE inh,EBNA-1 inhibitor,eIF4H inh,ZTA counter,PABP FP inh
C[n+]1ccccc1/C=C/c1ccc([N+](=O)[O-])cc1,5,-103,-6,-1,-3,19
Cc1cc(=O)cc(C)n1-c1ccccc1N,1,5,-9,3,-16,7
CCOc1ccc2nc3cc(N=Nc4ccc(N)nc4N)ccc3c(N)c2c1,·,82*,·,·,·,·
Cn1cccc1/C=C1\SC(=S)N(NC(=O)c2ccccc2O)C1=O,0,-136,-6,82*,19,62*
O=C(N/N=C/C=C/c1ccccc1[N+](=O)[O-])c1cccs1,-2,-17,-2,-9,4,28
CCc1ccc(-c2csc(NC(=O)C3=NN(c4ccccc4)C(=O)CC3)n2)cc1,10,-18,9,+,3,56
CN(C)c1ccc(/C=C(\C#N)C(=O)c2ccccc2)cc1,3,i,0,?,-10,?
CC1=NN2C(=N)/C(=C\c3cc(C)n(-c4ccccc4)c3C)C(=O)N=C2S1,7,7,-4,-3,-7,-3
Cc1cccc(C)c1NC(=O)CS(=O)CC(=O)NCCCc1ccccc1 (stereo not given),3,9,-10,92*,7,61*
COc1ccccc1N1CCN(C(=O)/C=C/c2c(Cl)nc3ccccn23)CC1,-3,-4,5,1,13,22
Nc1nnc2cc(Br)ccc2n1,·,75*,·,·,·,·
Cc1ccc(C2Nc3ccccc3NC3=C2C(=O)CC(C)(C)C3)c(O)c1 (stereo not given),-2,19,-10,?,7,43
OC1(c2ccc(Br)cc2)CN(c2ccccc2)C2=[N+]1CCS2 (stereo not given),1,37*,2,-6,-30,7
N#Cc1cc(Cl)c(NCC2CCCO2)cc1C#N (stereo not given),7,-13,-8,-10,1,4
CCOC(=O)c1cc(NC(=O)Nc2nc3ccccc3s2)c(C)nc1C,4,3,5,5,0,-7
O=C(O)c1ccc(NC(=O)C(c2ccccc2)c2ccccc2)cc1,4,6,-1,2,-3,10
Oc1c(N=Nc2ccc(F)cc2)ccc2ccccc12,-2,-31,-1,50,3,17
Nc1ccc(S(=O)(=O)Nc2cnc3c(Cl)cccc3n2)cc1,·,0,·,·,·,·
Cc1cc(C)c(NC(=O)CS(=O)CC(=O)NCCCc2ccccc2)c(C)c1 (stereo not given),19,3,0,-9,-3,-10
CCCn1c(O)c(CN2CCCCC2)c(C)c(C#N)c1=O,16,29,-1,?,2,?
Cc1csc(NC(=O)c2ccc(C(=O)Nc3nc(C)cs3)cc2)n1,-1,·,-13,?,-8,3.5*
NS(=O)(=O)c1ccc(NC(=S)NC(=O)c2ccc(-c3ccccc3)cc2)cc1,-8,43*,23,2,6,3
Cc1ccccc1-n1c(-c2ccncc2)n[nH]c1=S,·,-32,-2,0,20,6
Cc1cccc(C(=O)NC(C)C(c2cccs2)N2CCOCC2)c1 (stereo not given),11,-7,-3,-7,12,-8
O=C(O)c1ccc(NCc2cccc(Br)c2)cc1,3,-1,-7,+,-7,118*
